ChEMBL document CHEMBL1129282, “High-affinity partial agonist imidazo[1,5-a]quinoxaline amides, carbamates, and ureas at the gamma-aminobutyric acid A/benzodiazepine receptor complex” (J Med Chem, 1996)
Activity calls are given as the source filed them.

Experiments:
[1] = molecular target: GABA-A receptor; anion channel (Rattus norvegicus) (UniProt O09028+P15431+P18506+P18508+P19969+P20236+P23574+P23576+P28471+P28473+P30191+P62813+P63079+P63138+Q91ZM7+Q9ES14); settings: Brain, Brain membranes
[2] = molecular target: T1, GABA-A receptor; alpha-1/beta-2/gamma-2 (Homo sapiens, UniProt P14867+P18507+P47870); assay: Displacement of [3H]flunitrazepam from GABA-A receptor alpha-1-beta-2-gamma-2 subunits expressed in Sf9 cells
T1 sequence (P14867 whole entry): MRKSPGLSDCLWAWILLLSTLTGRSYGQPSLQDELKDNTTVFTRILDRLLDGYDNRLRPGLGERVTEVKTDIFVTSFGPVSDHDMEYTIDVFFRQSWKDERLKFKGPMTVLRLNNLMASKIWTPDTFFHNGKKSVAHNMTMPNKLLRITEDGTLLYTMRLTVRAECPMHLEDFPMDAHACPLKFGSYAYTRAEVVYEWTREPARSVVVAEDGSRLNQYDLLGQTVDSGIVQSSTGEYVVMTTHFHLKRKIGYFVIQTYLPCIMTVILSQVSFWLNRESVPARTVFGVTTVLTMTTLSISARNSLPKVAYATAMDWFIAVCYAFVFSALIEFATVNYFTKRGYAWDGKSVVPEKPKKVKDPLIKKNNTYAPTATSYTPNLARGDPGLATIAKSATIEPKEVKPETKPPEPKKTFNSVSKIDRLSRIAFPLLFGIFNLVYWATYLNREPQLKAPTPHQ
T1 sequence (P47870 whole entry): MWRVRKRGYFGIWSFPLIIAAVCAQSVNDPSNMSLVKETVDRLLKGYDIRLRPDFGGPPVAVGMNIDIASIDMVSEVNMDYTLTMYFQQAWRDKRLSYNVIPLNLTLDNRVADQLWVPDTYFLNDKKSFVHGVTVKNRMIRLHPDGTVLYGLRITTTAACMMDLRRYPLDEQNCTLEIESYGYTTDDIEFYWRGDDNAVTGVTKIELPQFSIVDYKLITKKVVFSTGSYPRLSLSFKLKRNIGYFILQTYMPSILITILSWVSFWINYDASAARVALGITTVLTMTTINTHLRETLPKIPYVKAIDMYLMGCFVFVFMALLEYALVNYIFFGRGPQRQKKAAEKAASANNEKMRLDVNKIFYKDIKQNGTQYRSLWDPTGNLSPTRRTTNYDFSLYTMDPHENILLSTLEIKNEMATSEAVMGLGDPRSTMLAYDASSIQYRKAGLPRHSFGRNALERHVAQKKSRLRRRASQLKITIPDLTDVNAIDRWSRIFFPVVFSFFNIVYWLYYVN
T1 sequence (P18507 whole entry): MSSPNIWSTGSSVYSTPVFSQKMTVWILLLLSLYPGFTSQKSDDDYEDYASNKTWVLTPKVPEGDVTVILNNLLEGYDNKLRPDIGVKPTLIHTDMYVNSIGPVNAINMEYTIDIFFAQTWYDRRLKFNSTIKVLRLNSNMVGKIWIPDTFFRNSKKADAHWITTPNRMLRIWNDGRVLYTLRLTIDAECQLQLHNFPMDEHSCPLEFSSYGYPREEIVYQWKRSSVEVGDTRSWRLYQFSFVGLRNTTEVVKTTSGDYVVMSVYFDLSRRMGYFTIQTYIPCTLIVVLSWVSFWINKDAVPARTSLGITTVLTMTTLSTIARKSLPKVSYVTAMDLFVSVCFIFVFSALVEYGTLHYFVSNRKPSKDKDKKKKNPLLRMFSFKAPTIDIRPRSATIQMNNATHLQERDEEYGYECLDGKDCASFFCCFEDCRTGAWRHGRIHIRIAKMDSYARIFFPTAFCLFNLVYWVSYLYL
Procedure, shortened: (§1)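 Membranes from Sf-9 cells infected (MOI 3) with baculoviruses for α1, α3 or α6 plus β2 and γ2 subunits, harvested 60 h postinfection. Binding in normal saline with 6 nM [3H]flunitrazepam (α1, α3) or [3H]Ro 15-4513 (α6), 50 µg membrane protein, varying test ligand. Incubated 60 min at 4 °C, filtered, scintillation counted.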

[3] = molecular target: GABA-A receptor alpha-1/beta-2/gamma-2 (Homo sapiens); assay: Binding affinity towards [3H]Fnz in alpha-1-beta-2-gamma-2 subtype was measured
[4] = organism: Rattus norvegicus; assay: In vitro [36Cl]-uptake in rat cerebrocortical synaptoneurosomes; format: functional; parameters: unit not given here
Procedure, shortened: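 Rat cerebrocortical synaptoneurosomes (1 mg protein) preincubated 5 min at 30 °C, then mixed with medium containing 0.2 µCi Na36Cl/mL, 118 mM NaCl, 5 mM KCl, 1.8 mM MgSO4, 20 mM Hepes/Tris pH 7.0, ± drug (methanol ≤0.4%). Uptake stopped after 5 s with ice-cold buffer, rapid filtration, four washes, radioactivity counted.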

[5] = molecular target: GABA-A receptor; anion channel; assay: Inhibition of [3H]flunitrazepam binding to GABA-A receptor of rat cortical membranes; format: cell membranes, Membrane
[6] = organism: Mus musculus; assay: Acute electroshock physical dependence activity was evaluated; A=Active; format: functional, organism-based
Procedure, shortened: (§2)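 Male CF-1 mice, 10/group, dosed sc twice daily (0800, and 1600 at twice the 0800 dose) for 3 days. 24 h after last dose, iv flumazenil 2.5 mg/kg in 5% aqueous N,N-dimethylacetamide. Electroshock seizure threshold (MA50) measured 5 min later versus saline-treated, flumazenil-injected controls. Compound scored active if threshold lowered beyond control interval.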

[7] = test system: Rattus norvegicus; assay: Antagonistic activity against metrazole-induced clonic convulsions in rat after ip injection; format: functional
[8] = molecular target: T2, GABA A receptor alpha-3/beta-2/gamma-2 (Homo sapiens, UniProt P18507+P34903+P47870); assay: (§3) Displacement of [3H]flunitrazepam from GABA-A receptor alpha-3-beta-2-gamma-2 subunits expressed in Sf9 cells
T2 sequence (P47870 whole entry): T1 sequence (P47870 whole entry)
T2 sequence (P18507 whole entry): T1 sequence (P18507 whole entry)
T2 sequence (P34903 whole entry): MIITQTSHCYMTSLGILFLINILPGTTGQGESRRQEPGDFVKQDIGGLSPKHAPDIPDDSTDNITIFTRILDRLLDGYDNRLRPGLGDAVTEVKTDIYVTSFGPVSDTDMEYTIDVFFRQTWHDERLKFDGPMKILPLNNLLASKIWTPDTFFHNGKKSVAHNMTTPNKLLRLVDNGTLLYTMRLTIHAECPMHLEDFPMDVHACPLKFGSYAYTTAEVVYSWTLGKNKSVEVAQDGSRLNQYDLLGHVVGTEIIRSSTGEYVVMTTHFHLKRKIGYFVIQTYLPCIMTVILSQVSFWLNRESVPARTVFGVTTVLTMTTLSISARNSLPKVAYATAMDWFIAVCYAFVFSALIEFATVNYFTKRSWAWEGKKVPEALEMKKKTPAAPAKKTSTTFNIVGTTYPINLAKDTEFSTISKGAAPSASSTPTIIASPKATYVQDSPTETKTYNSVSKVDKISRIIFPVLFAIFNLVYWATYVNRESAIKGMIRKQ
Procedure, shortened: as §1

[9] = test system: Mus musculus; assay: Ethanol potentiation activity was measured as loss of traction response in male CF-1 mice after oral administration; format: functional
[10] = molecular target: T1, GABA-A receptor; alpha-1/beta-2/gamma-2; assay: (§4) Displacement of [3H]Flunitrazepam from GABA-A receptor alpha-1-beta-2-gamma-2 subunits expressed in Sf9 cells
[11] = test system: Mus musculus; assay: Ethanol potentiation activity was measured as loss of righting reflex in male CF-1 mice after oral administration; format: functional
[12] = test system: Mus musculus; assay: In vivo antagonistic activity against benzodiazepine in mice after ip administration; format: functional
Procedure, shortened: (§5)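 Male CF-1 mice injected ip simultaneously with triazolam 1 mg/kg and test compound starting at […], in 0.25% aqueous methyl cellulose. Loss of traction scored 15 min later. Absence of triazolam effect indicated antagonism; lower doses at 0.5 log intervals then tested to establish ED50.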

[13] = organism: Mus musculus; assay: Acute electroshock physical dependence activity was evaluated; IA=Inactive; format: functional, organism-based
Procedure, shortened: as §2

[14] = test system: Mus musculus; assay: In vivo antagonistic activity against benzodiazepine in mice; format: functional
Procedure, shortened: as §5

[15] = organism: Mus musculus; assay: Ethanol potentiation was measured against LORR; format: functional
Procedure, shortened: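 Male CF-1 mice given 7.5 mL/kg 50% aqueous ethanol orally with test compound sc simultaneously (in 0.25% aqueous methyl cellulose). After 30 min, scored for loss of traction (hindlimb placement on wire within 10 s) and loss of righting reflex (no righting within 10 s). Six mice/dose; active compounds retested at several doses for ED50.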

[16] = molecular target: T3, GABA A receptor alpha-6/beta-2/gamma-2 (Homo sapiens, UniProt P18507+P47870+Q16445); assay: Displacement of [3H]-Ro-15-4513 from GABA-A receptor alpha-6-beta-2-gamma-2 subunits expressed in Sf9 cells
T3 sequence (Q16445 whole entry, one chain of several): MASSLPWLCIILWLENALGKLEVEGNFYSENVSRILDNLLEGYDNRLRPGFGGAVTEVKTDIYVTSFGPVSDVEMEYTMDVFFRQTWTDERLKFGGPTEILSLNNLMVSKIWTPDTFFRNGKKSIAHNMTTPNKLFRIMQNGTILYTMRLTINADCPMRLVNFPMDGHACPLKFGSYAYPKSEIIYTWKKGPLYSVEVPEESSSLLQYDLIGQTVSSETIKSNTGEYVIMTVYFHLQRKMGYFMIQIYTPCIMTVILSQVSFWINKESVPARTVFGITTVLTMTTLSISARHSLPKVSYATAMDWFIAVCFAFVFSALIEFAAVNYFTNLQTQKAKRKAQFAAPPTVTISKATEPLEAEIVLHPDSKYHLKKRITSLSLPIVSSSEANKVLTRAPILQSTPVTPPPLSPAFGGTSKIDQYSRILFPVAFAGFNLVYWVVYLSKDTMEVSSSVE
Procedure, shortened: as §1

[17] = test system: Mus musculus; assay: Acute electroshock physical dependence activity was evaluated; A=Active at 15 mg/Kg; format: functional, organism-based
[18] = molecular target: T3, GABA A receptor alpha-6/beta-2/gamma-2; assay: Displacement of [3H]Ro-154513 from GABA-A receptor alpha-6-beta-2-gamma-2 subunits expressed in Sf9 cells
Procedure, shortened: as §1

[19] = molecular target: T1, GABA-A receptor; alpha-1/beta-2/gamma-2; assay: as §4; parameters: species or system insect
Procedure, shortened: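 Equilibrium competition binding on membranes from Sf-9 cells co-infected (MOI 3) with baculoviruses for α1, β2 and γ2 subunits, harvested 60 h postinfection. Assay in normal saline with 6 nM [3H]flunitrazepam, 50 µg membrane protein and varying test ligand concentrations. Incubated 60 min at 4 °C, filtered over glass fiber, washed four times with cold saline, then scintillation counted.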

[20] = molecular target: T2, GABA A receptor alpha-3/beta-2/gamma-2; assay: as §3; remark: listed apart in the source
Procedure, shortened: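 Sf-9 cells were co-infected with baculoviruses for α3, β2 and γ2 subunits at MOI 3 and harvested 60 h postinfection to prepare membranes. Binding used 6 nM [3H]flunitrazepam, 50 µg membrane protein and varying test ligand concentrations in normal saline (NaCl/KCl/MgCl2/CaCl2/Hepes, pH 7.2). Incubation ran 60 min at 4 °C, followed by glass-fibre filtration, four cold-saline washes and scintillation counting.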

Compound `O=C(N1CCOCC1)N1Cc2c(-c3noc(C4CC4)n3)ncn2-c2ccc(Cl)cc21` has a [35S] TBPS shift [1] of 0.71, a Ki [2] of 0.22 nM and a Ki [3] of 2 nM. It also gave a 36Cl- uptake [4] of 1 and a Ki [5] of 2.3 nM.

With `O=C(N1CCOCC1)N1Cc2c(-c3noc(C4CC4)n3)ncn2-c2ccc(F)cc21` the A [6] was “Active”, the ED50 [7] was 6.2 mg/kg and the [35S] TBPS shift [1] was 0.96. It also gave a 36Cl- uptake [4] of 1.1, a Ki [8] of 0.7 nM and an ED50 [9] of 2 mg/kg. For the same compound, the Ki [5] was 0.68 nM, the Ki [10] was 0.3 nM and the ED50 [11] was over 30 mg/kg. It also gave an ED50 [12] of 1 mg/kg.

Work on `Cc1cccc2c1N(C(=O)N1CCOCC1)Cc1c(-c3noc(C4CC4)n3)ncn1-2` yielded an ED50 [7] of 5.2 mg/kg, a [35S] TBPS shift [1] of 0.51 and a 36Cl- uptake [4] of 0.7. The Ki [8] was 30 nM, the Ki [5] was 4.6 nM and the Ki [10] was 4.7 nM.

For `CC(C)n1c(=O)c2c(-c3noc(C4CC4)n3)ncn2c2ccccc21` [PANADIPLON], the ED50 [7] was 1.6 mg/kg, the [35S] TBPS shift [1] was 0.06 and the Activity [13] was “inactive”. It also gave a 36Cl- uptake [4] of 0.04, a Ki [8] of 5.7 nM and an ED50 [14] of 1.7 mg/kg. The ED50 [15] was over 30 mg/kg, the ED50 [9] was 6.6 mg/kg and the Ki [5] was 1.6 nM. The Ki [10] was 3.5 nM and the Ki [16] was 603 nM.

In the case of `CN1C(=O)CN=C(c2ccccc2)c2cc(Cl)ccc21` [DIAZEPAM], the ED50 [7] is reported as 0.5 mg/kg, the 36Cl- uptake [4] is reported as 1 and the Activity [17] is reported as “Active”. The ED50 [9] was 0.54 mg/kg, the Ki [16] was over 7000 nM and the ED50 [11] was 0.86 mg/kg.

In the case of `CC(=O)N1Cc2c(-c3noc(C4CC4)n3)ncn2-c2ccccc21`, the ED50 [7] is reported as 35 mg/kg, the [35S] TBPS shift [1] is reported as 0.94 and the Ki [2] is reported as 2.7 nM. For the same compound, the Ki [18] was 124 nM.

`CCOC(=O)c1ncn2c1CN(C)C(=O)c1cc(N=[N+]=[N-])ccc1-2` [Ro-154513] was tested, and the Ki [19] was 15 nM.

With `O=C(N1CCOCC1)N1Cc2c(-c3noc(C4CC4)n3)ncn2-c2cccc(F)c21` the Activity [6] was “Active”, the ED50 [7] was 6.2 mg/kg and the [35S] TBPS shift [1] was 0.66. It also gave a 36Cl- uptake [4] of 0.42, a Ki [8] of 0.51 nM and a Ki [5] of 0.48 nM. The Ki [10] was 0.17 nM and the Ki [16] was 13 nM.

`O=C(c1ccccc1)N1Cc2c(-c3noc(C4CC4)n3)ncn2-c2ccccc21` gave an ED50 [7] of 42 mg/kg, a [35S] TBPS shift [1] of 0.54 and a Ki [10] of 0.3 nM. The Ki [16] was 1140 nM.

Compound `CN(C)C(=O)N1Cc2c(-c3noc(C4CC4)n3)ncn2-c2ccccc21` [PNU-91571] has an ED50 [7] of 21 mg/kg, a Ki [20] of 3.5 nM and a [35S] TBPS shift [1] of 0.69. For the same compound, the Ki [2] was 1.7 nM, the Activity [13] was “inactive” and the 36Cl- uptake [4] was 0.68. It also gave an ED50 [9] of 27 mg/kg, a Ki [5] of 1 nM and an ED50 [11] of over 30 mg/kg. For the same compound, the ED50 [12] was 1 mg/kg.

Work on `CCNC(=O)N1Cc2c(-c3noc(C4CC4)n3)ncn2-c2ccccc21` yielded an ED50 [7] of 5.3 mg/kg, a Ki [20] of 15 nM and a [35S] TBPS shift [1] of 0.72. For the same compound, the Ki [2] was 4.5 nM, the Activity [13] was “inactive” and the 36Cl- uptake [4] was 0.22. The ED50 [9] was over 30 mg/kg, the Ki [5] was 3.5 nM and the ED50 [11] was over 30 mg/kg. For the same compound, the ED50 [12] was over 30 mg/kg.
